ChEMBL document CHEMBL4014332, “Multitargeted Imidazoles: Potential Therapeutic Leads for Alzheimer's and Other Neurodegenerative Diseases” (J Med Chem, 2017)
Values belong to the molecule of their own block, whether it stands above or below them.

Key:
Rattus norvegicus = species on record: Rattus norvegicus; experiment: Inhibition of 5-LOX-mediated LTB4 production in arachidonic acid-stimulated RBL1 cells at 10 uM preincubated for 2 hrs followed by A23187 induction for 15 mins by LC/MS/MS analysis relative to control
Summary of the method: (§1)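 RBL-1 cells grown in RPMI/10% FBS, plated 9 × 10⁵ cells/well, held 2 h at 37 °C, then given compound for 2 h (screen at 10 μM, then concentration–response in triplicate). Stimulation was 12 μM A23187 for 15 min. Supernatants were extracted with MeOH/0.01% BHT and LTB₄ quantified by UPLC-MS/MS in negative ion mode.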

[1] = Change in total alpha-tubulin levels in human QBI293 cells at 1 uM after 4 hrs by ELISA relative to control; details: qbi293, 4 h
[2] = Inhibition of 5-LOX-mediated LTB4 production in arachidonic acid-stimulated RBL1 cells preincubated for 2 hrs followed by A23187 induction for 15 mins by LC/MS/MS analysis; details: Rattus norvegicus, RBL-1; summary of the method: as §1
Cyclooxygenase = target: T1, Cyclooxygenase (Rattus norvegicus, UniProt P35355+Q63921); experiment: Inhibition of COX-mediated PGD2/PGE2 production in arachidonic acid-stimulated RBL1 cells preincubated for 2 hrs followed by A23187 induction for 15 mins by LC/MS/MS analysis
T1 sequence (P35355 whole entry): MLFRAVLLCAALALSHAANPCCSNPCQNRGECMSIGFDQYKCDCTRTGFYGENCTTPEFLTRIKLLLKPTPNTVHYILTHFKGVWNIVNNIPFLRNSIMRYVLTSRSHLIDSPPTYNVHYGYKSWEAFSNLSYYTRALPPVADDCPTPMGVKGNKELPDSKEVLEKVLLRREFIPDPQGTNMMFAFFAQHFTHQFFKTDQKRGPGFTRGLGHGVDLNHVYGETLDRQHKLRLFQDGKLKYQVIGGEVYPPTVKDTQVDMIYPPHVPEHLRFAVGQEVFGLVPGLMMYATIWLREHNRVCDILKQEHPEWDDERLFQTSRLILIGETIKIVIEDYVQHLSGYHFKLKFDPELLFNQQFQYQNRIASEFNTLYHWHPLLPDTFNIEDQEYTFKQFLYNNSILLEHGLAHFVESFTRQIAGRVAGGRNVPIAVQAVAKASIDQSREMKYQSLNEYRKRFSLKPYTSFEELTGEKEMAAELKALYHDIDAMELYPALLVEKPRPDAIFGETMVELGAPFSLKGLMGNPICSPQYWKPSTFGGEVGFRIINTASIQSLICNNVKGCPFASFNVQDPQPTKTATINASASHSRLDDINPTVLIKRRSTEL
T1 sequence (Q63921 whole entry): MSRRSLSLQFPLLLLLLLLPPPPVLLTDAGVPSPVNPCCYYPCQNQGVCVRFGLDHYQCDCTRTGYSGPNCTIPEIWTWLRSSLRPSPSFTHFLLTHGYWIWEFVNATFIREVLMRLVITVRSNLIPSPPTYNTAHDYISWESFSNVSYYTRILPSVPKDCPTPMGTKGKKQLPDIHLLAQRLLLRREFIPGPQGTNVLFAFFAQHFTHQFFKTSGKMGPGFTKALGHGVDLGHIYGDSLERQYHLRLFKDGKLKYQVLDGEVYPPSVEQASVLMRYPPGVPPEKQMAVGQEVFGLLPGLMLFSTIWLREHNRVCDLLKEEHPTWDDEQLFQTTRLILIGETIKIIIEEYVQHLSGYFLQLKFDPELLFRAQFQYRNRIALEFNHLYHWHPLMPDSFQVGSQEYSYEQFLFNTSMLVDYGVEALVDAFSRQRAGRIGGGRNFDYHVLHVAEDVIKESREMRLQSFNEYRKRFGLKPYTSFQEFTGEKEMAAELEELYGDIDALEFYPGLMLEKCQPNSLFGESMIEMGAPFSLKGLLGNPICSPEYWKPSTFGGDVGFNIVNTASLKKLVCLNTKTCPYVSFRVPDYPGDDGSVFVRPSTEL
Summary of the method: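 RBL-1 cells in RPMI/10% FBS, 9 × 10⁵ cells/well, held 2 h, then exposed to compound for 2 h at multiple concentrations in triplicate. Stimulation was 12 μM A23187 for 15 min. Eicosanoids were extracted with MeOH/0.01% BHT, and PGD₂ plus PGE₂ measured by UPLC-MS/MS (negative ion, 351 > 315).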

SMILES: Fc1cccc(F)c1-c1cnc(Cl)n1-c1ccc(OC(F)(F)F)cc1
- inhibition (Rattus norvegicus): 61%
- Activity [1]: Non-Toxic

SMILES: Cc1nc(Cl)n(-c2ccc(Cl)cc2)c1-c1c(F)ccc(F)c1F
- inhibition (Rattus norvegicus): 58%
- Activity [1]: Non-Toxic

SMILES: Fc1cccc(F)c1-c1cncn1-c1ccccc1
- inhibition (Rattus norvegicus): < 10%
- Activity [1]: Non-Toxic

SMILES: Fc1ccc(-c2cnc(Cl)n2-c2ccc(Cl)cc2)cc1
- inhibition (Rattus norvegicus): 57%
- Activity [1]: Non-Toxic

SMILES: Fc1cccc(F)c1-c1c(Cl)nc(Cl)n1-c1ccc(OC(F)(F)F)cc1
- inhibition (Rattus norvegicus): 81%
- Activity [1]: Non-Toxic

SMILES: Clc1ccc(-n2c(-c3ccccc3)cnc2Cl)cc1
- inhibition (Rattus norvegicus): 52%
- FC [1]: 1.2

SMILES: Fc1cccc(F)c1-c1c(Cl)nc(Cl)n1-c1ccc(Cl)cc1
- inhibition (Rattus norvegicus): 90%
- Activity [1]: Non-Toxic

SMILES: Fc1cccc(F)c1-c1c(Cl)nc(Cl)n1-c1ccccc1Cl
- inhibition (Rattus norvegicus): 21%
- Activity [1]: Non-Toxic

SMILES: Fc1ccc(Cl)c(F)c1-c1cnc(Cl)n1-c1ccc(Cl)cc1
- inhibition (Rattus norvegicus): 88%
- FC [1]: 0.8

SMILES: COc1ccc(-c2cncn2-c2ccc(Cl)cc2)cc1
- inhibition (Rattus norvegicus): < 10%
- Activity [1]: Non-Toxic

SMILES: Fc1ccc(F)c(-c2c(Cl)nc(Cl)n2-c2ccc(OC(F)(F)F)cc2)c1F
- inhibition (Rattus norvegicus): 56%
- Activity [1]: Non-Toxic

SMILES: Cc1ncc(-c2c(F)ccc(F)c2F)n1-c1ccc(Cl)cc1
- inhibition (Rattus norvegicus): 45%
- FC [1]: 0.9

SMILES: Cc1nc(Cl)n(-c2ccc(Cl)cc2)c1-c1c(F)cccc1F
- inhibition (Rattus norvegicus): 42%
- Activity [1]: Non-Toxic

SMILES: Fc1ccc(F)c(-c2cncn2-c2ccc(OC(F)(F)F)cc2)c1F
- inhibition (Rattus norvegicus): 52%
- FC [1]: 1.2

SMILES: Fc1cccc(F)c1-c1cnc(Cl)n1-c1ccccc1Cl
- inhibition (Rattus norvegicus): 38%
- Activity [1]: Non-Toxic

SMILES: Fc1cccc(F)c1-c1cncn1-c1ccccc1Cl
- inhibition (Rattus norvegicus): < 10%
- Activity [1]: Non-Toxic

SMILES: Clc1ccc(-n2cncc2-c2ccccc2)cc1
- inhibition (Rattus norvegicus): 16%
- Activity [1]: Non-Toxic

SMILES: Cc1nc(Cl)n(-c2ccc(Cl)cc2)c1-c1c(F)ccc(Cl)c1F
- inhibition (Rattus norvegicus): 54%
- FC [1]: 0.5

SMILES: Clc1ccc(-n2c(Cl)nc(Cl)c2-c2ccccc2)cc1
- inhibition (Rattus norvegicus): < 10%
- Activity [1]: Non-Toxic

SMILES: CC(C)Cc1ccc(C(C)C(=O)O)cc1 (configuration not stated) [IBUPROFEN]
- inhibition (Rattus norvegicus): < 10%
- Activity [1]: Non-Toxic

SMILES: Fc1ccc(F)c(-c2cnc(Cl)n2-c2ccc(OC(F)(F)F)cc2)c1F
- inhibition (Rattus norvegicus): 80%
- Activity [1]: Non-Toxic

SMILES: Fc1cccc(F)c1-c1cncn1-c1ccc(OC(F)(F)F)cc1
- inhibition (Rattus norvegicus): 55%
- Activity [1]: Non-Toxic

SMILES: COc1ccc(F)c(-c2cncn2-c2ccc(Cl)cc2)c1F
- inhibition (Rattus norvegicus): 78%
- Activity [1]: Non-Toxic

SMILES: COc1ccc(F)c(-c2cnc(Cl)n2-c2ccc(Cl)cc2)c1F
- inhibition (Rattus norvegicus): 68%
- FC [1]: 0.6

SMILES: Cc1nc(C)n(-c2ccc(Cl)cc2)c1-c1c(F)ccc(Cl)c1F
- inhibition (Rattus norvegicus): 51%
- Activity [1]: Non-Toxic

SMILES: COc1ccc(-c2c(Cl)ncn2-c2ccc(Cl)cc2)cc1
- inhibition (Rattus norvegicus): < 10%
- Activity [1]: Non-Toxic

Further lines, with some results ahead:

- inhibition (Rattus norvegicus): 78%
- FC [1]: 0.8
SMILES: Cc1ccc(F)c(-c2c(Cl)ncn2-c2ccc(Cl)cc2)c1F

- inhibition (Rattus norvegicus): 44%
SMILES: Cc1ncn(-c2ccc(Cl)cc2)c1-c1c(F)cccc1F
- Activity [1]: Non-Toxic

- inhibition (Rattus norvegicus): 59%
SMILES: Fc1ccc(-c2c(Cl)ncn2-c2ccc(Cl)cc2)cc1
- Activity [1]: Non-Toxic

- inhibition (Rattus norvegicus): 26%
SMILES: Cc1nc(Cl)c(-c2c(F)cc(F)cc2F)n1-c1ccc(Cl)nc1
- Activity [1]: Non-Toxic

- inhibition (Rattus norvegicus): 48%
SMILES: Fc1cc(F)c(-c2c(Cl)nc(Cl)n2-c2ccc(Cl)cc2)c(F)c1
- Activity [1]: Non-Toxic

- inhibition (Rattus norvegicus): 63%
- FC [1]: 0.7
SMILES: Cc1cc(F)c(-c2c(Cl)nc(Cl)n2-c2ccc(Cl)cc2)c(F)c1

- IC50 [2]: 9.7 µM
- inhibition (Rattus norvegicus): 86%
- IC50 (Cyclooxygenase): 2.4 µM
SMILES: COc1ccc(-n2cnc(Cl)c2-c2c(F)cc(F)cc2F)cc1
- Activity [1]: Non-Toxic

- inhibition (Rattus norvegicus): 24%
SMILES: Fc1ccc(F)c(-c2cnc(Cl)n2-c2ccc(Cl)cc2)c1F
- Activity [1]: Non-Toxic

- inhibition (Rattus norvegicus): 58%
SMILES: Fc1cc(-n2c(-c3c(F)ccc(F)c3F)cnc2Cl)ccc1Cl
- Activity [1]: Non-Toxic

- inhibition (Rattus norvegicus): 78%
SMILES: Fc1cccc(F)c1-c1c(Cl)ncn1-c1ccc(OC(F)(F)F)cc1
- Activity [1]: Non-Toxic

- inhibition (Rattus norvegicus): 24%
SMILES: Fc1cc(F)c(-c2cncn2-c2ccc(Cl)cc2)c(F)c1
- Activity [1]: Non-Toxic

- inhibition (Rattus norvegicus): 56%
SMILES: Fc1cccc(F)c1-c1c(Cl)ncn1-c1ccccc1Cl
- Activity [1]: Non-Toxic

- inhibition (Rattus norvegicus): 61%
SMILES: Fc1cc(F)c(-c2cnc(Cl)n2-c2ccc(Cl)cc2)c(F)c1
- Activity [1]: Non-Toxic

- inhibition (Rattus norvegicus): 25%
SMILES: COc1ccc(-n2cncc2-c2c(F)cc(F)cc2F)cc1
- Activity [1]: Non-Toxic

- inhibition (Rattus norvegicus): 14%
SMILES: Fc1cc(Cl)ccc1-n1cnc(Cl)c1-c1c(F)cccc1F
- Activity [1]: Non-Toxic

- inhibition (Rattus norvegicus): 91%
- FC [1]: 0.8
SMILES: COc1ccc(F)c(-c2c(Cl)ncn2-c2ccc(Cl)cc2)c1F

- inhibition (Rattus norvegicus): 73%
SMILES: Cc1cc(F)c(-c2cnc(Cl)n2-c2ccc(Cl)cc2)c(F)c1
- Activity [1]: Non-Toxic

- inhibition (Rattus norvegicus): < 10%
- FC [1]: 0.8
SMILES: Fc1cc(F)c(-c2c(Cl)ncn2-c2ccc(Cl)nc2)c(F)c1

- inhibition (Rattus norvegicus): 46%
SMILES: Fc1cc(F)c(-c2c(Cl)ncn2-c2ccc(Cl)cc2)c(F)c1
- Activity [1]: Non-Toxic

- inhibition (Rattus norvegicus): < 10%
SMILES: Cc1nc(Cl)c(-c2c(F)cc(F)cc2F)n1-c1ccc(Cl)cc1
- Activity [1]: Non-Toxic

- inhibition (Rattus norvegicus): 69%
SMILES: Fc1ccc(F)c(-c2c(Cl)ncn2-c2ccc(Cl)cc2)c1
- Activity [1]: Non-Toxic

- inhibition (Rattus norvegicus): 85%
SMILES: Fc1ccc(F)c(-c2c(Cl)ncn2-c2ccc(OC(F)(F)F)cc2)c1F
- Activity [1]: Non-Toxic

- inhibition (Rattus norvegicus): 49%
SMILES: Fc1cc(Cl)ccc1-n1c(-c2c(F)cccc2F)cnc1Cl
- Activity [1]: Non-Toxic

- inhibition (Rattus norvegicus): 84%
SMILES: Cc1cc(F)c(-c2cncn2-c2ccc(Cl)cc2)c(F)c1
- Activity [1]: Non-Toxic
